The list is not random: actives were taken first. Their share in the collection is about 5.1%.
APP 5'UTR act – activators of APP 5'UTR luciferase reporter, primary screen, SH-SY5Y cells | SH-SY5Y APP 5'UTR luciferase reporter, luminescence; zero percent = DMSO vehicle wells | activation, % at 2 µM | 190,000 compounds, 1% hits;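 active means activation above a set limit, based on mean plus 3 SD of controls, cut at about 140% in these data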
NF-kB neuron act – activators of NF-kB expression in neurons, primary screen, cell-based, HTS. human neuronal cells, NF-kB reporter expression; hits give high values. 190,000 compounds, 1.6% hits. AID 1239, 2008. fold change at 12.5 µM; in the data active means fold change above about 3.3
STAT1 inh – STAT1 signaling inhibitors, primary screen, cell-based, HTS, luciferase reporter; NIH 3T3 STAT1-luciferase reporter, IFN-gamma, luminescence; inhibition, % at 5.5 µM; 200,000 compounds, 0.35% hits; AID 920, 2007;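 active means inhibition above a set limit, the mean inhibition across all tested compounds plus 3 SD, cut at about 34% in these data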;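 further: 0% = IFN-gamma with DMSO and 100% = IFN-gamma with 300 µM nifuroxazide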
STAT3 inh – IL-6 driven STAT3 reporter inhibitors, primary screen, U3A cells, luciferase, luminescence, MLSCN library; IL-6 STAT3-luciferase reporter; host cell line lacks STAT1; inhibition, % at 5.5 µM; 190,000 compounds, 0.89% hits; AID 862, 2007;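 active means inhibition above the mean inhibition across all screened compounds plus 3 SD, cut at about 44% in these data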;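 further: 0% = DMSO only wells and 100% = 100 µM nifuroxazide control wells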
STAT1 act – STAT1 signaling activators, primary screen, cell-based, HTS, luciferase reporter; NIH 3T3 STAT1-luciferase reporter, IFN-gamma, luminescence; 100% = IFN-gamma alone, no compound; activation (% of control), % at 5.5 µM; 200,000 compounds, 2.6% hits;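 active means activation above the screen-wide mean activation plus 3 SD, cut at about 130% in these data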;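 further: raw ratio to IFN-gamma control signal so 100% means no change and 0% no light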
STAT3 activator – IL-6 driven STAT3 reporter potentiators, primary screen, U3A cells, luciferase, luminescence, MLSCN library | AID 871, 2007 | 190,000 compounds, 0.91% hits | activation (% of control), % at 5.6 µM | IL-6 STAT3-luciferase reporter; 100% = signal with IL-6 EC80 alone;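 active means activation above the screen-wide mean of compound activation plus 3 SD, cut at about 130% in these data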;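 further: 0% = background luminescence of wells with medium and substrate only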
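Test system: human U3A cells carrying STAT3-luciferase construct; control set: IL-6-only wells as 100% reference; timing: compound pre-incubation 1 h before IL-6, then 6 h stimulation at 37 °C; also added: IL-6 stimulus at 33 ng/mL final; evaluation: % activation versus median of IL-6-stimulated wells; detection: reporter luminescence signal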
STAT1 act conf – STAT1 signaling activators, confirmation, cell-based, HTS, luciferase reporter. 1,200 compounds, 97% hits. NIH 3T3 STAT1-luciferase reporter, IFN-gamma potentiation, luminescence; 100% = IFN-gamma EC80 alone, no compound. shares compounds with STAT1 act. activation (% of control), % at 5.7 µM;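 active means activation above a set limit carried over from the earlier primary STAT1 screen, cut at about 140% in these data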;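 further: simple ratio to median IFN-gamma plus DMSO wells so 0% means no light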
NFkB act – NF-kB reporter activators, TNF-alpha stimulated, counter-screen for STAT1 activator project, cell-based, HEK293T, luciferase luminescence. activation (% of control), % at 5.7 µM. shares compounds with STAT1 act. 1,200 compounds, 43% hits. 100% = TNF-alpha with vehicle only;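 active means activation above the mean of solvent-only control wells plus 3 SD, set per campaign, cut at about 130% in these data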;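 further: TNF-alpha given at a submaximal dose yielding about 80% of full reporter signal; values are well signal over median control so 100% means no change and 0% no light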
STAT3 act STAT1c – STAT3 reporter activation by STAT1 hits, confirmation, counter-screen for STAT1 activator project, U3A cells, luciferase, luminescence; shares compounds with STAT1 act; IL-6; cells lack STAT1; 100 = IL-6 alone, no compound effect; activation (% of control), % at 5.7 µM; 1,200 compounds, 46% hits;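 active means activation above the solvent-only control well mean plus 3 SD, set per plate batch, cut at about 110% in these data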;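 further: 0% = no luminescence and 100% = median IL-6 plus DMSO wells; higher means more STAT3 reporter activation so hits are non-selective activators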
Starred values were filed as active, the others as inactive; x = no result shown.

SMILES	APP 5'UTR act	NF-kB neuron act	STAT1 inh	STAT3 inh	STAT1 act	STAT3 activator	STAT1 act conf	NFkB act	STAT3 act STAT1c
CC(C)=CCCC(C)CN1CCC(N2CCC(C(=O)NC(C)C)CC2)CC1 (stereo not given)	7	1	12	1	88	103	x	x	x
O=C(Oc1ccc(-c2cnc3ccccc3n2)cc1)c1cccc([N+](=O)[O-])c1	116	1.9	-20	-9	118	112	x	x	x
COc1ccc(-c2csc(-c3ccc(C(=O)O)cc3)n2)cc1	129	7.6*	-91	6	182*	106	242*	146*	144*
CCOC(=O)c1[nH]c2ccccc2c1NC(=O)CN(C)C	13	1.1	6	-3	95	106	x	x	x
COc1ccccc1-c1nc(-c2ccc(C)nc2OC)no1	46	2.5	-62	10	157*	94	165*	126	103
CC1CCCCN1C(=O)c1cc2nc(-c3ccccc3)cc(-c3ccccc3)n2n1 (stereo not given)	3	0.38	-6	1	105	100	x	x	x
CCCCNC(=O)CSc1nc2ccc(N3CCOCC3)cc2c(=O)n1Cc1ccc(OC)cc1	16	1.7	-64	2	158*	109	148*	119	117*
CC(=O)c1sc(Nc2nc3cc4c(cc3s2)OCO4)nc1C	91	2.9	-82	14	174*	94	190*	142*	103
CCCc1ccc(-c2cc(NC(=O)CSc3nnc(N)s3)n(-c3ccccc3)n2)cc1	97	4.4*	-65	-16	159*	109	189*	134*	111*
Cc1ccc2nc(/C=C/c3cccc(F)c3)ccc2c1	214*	7.4*	-107	6	194*	99	259*	150*	116*
c1ccc(-c2noc(-c3ccccc3-c3ccccc3)n2)cc1	-14	1.4	5	18	96	89	x	x	x
CC(=O)NCC(=O)N1CCCC(C(=O)c2ccc(Oc3ccccc3)cc2)C1 (stereo not given)	8	1.5	-6	5	105	106	x	x	x
Cc1cc(C(=O)CSc2nnc(-c3ccccc3F)o2)c(C)n1Cc1cccs1	14	0.83	11	6	90	97	x	x	x
N/C(=N\OC(=O)c1ccccc1Cl)c1ccc(Cl)cc1	58	3.7*	-57	-18	155*	126	193*	123	159*
CN1CCN(C(c2cccs2)c2nnnn2Cc2ccc(F)cc2)CC1 (stereo not given)	1	1.2	-8	-7	106	110	x	x	x
CC(=O)C(/C=N/c1cc(-c2ccc(C)cc2)nn1-c1ccccc1)=C(\C)O	97	2.1	-66	-8	159*	104	161*	127	94
O=C(CCS(=O)(=O)c1ccccc1)Nc1nc(-c2cccs2)cs1	-6	0.77	8	-2	93	102	x	x	x
O=C(/C=C/Nc1ccc(F)c(F)c1)c1cccs1	144*	9.8*	-76	0	169*	100	229*	122	132*
Nc1ccccc1Nc1cc(-c2ccccc2)[nH]n1	18	4.7*	-134	31	225*	75	179*	83	92
Cc1ccc(-c2ccc(/C=N/O)o2)cc1[N+](=O)[O-]	19	1.8	-10	24	107	87	x	x	x

High-throughput results: PubChem BioAssay, several laboratories
